Experimental data as given in ChEMBL document CHEMBL4385606, “3,5,7-Substituted Pyrazolo[4,3- d]pyrimidine Inhibitors of Cyclin-Dependent Kinases and Their Evaluation in Lymphoma Models” (J Med Chem, 2019).

Legend:
[1] = target: Cyclin-dependent kinase 2/cyclin E1 (Homo sapiens, UniProt P24941); experiment: Inhibition of His-tagged CDK2/Cyclin-E1 (unknown origin) expressed in baculovirus infected Sf9 insect cells using histone H1 as substrate measured in presence of [gamma-33P]ATP; assay type: cell-based
[2] = Antiproliferative activity against human OCI-Ly2 cells measured after 72 hrs by calcein AM dye-based fluorescence assay; assay type: functional
Method in brief: (§1)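 Cells exposed in triplicate to six concentrations for 72 h; calcein AM added for 1 h, live-cell fluorescence read at 485/538 nm (ex/em). GI50 taken from dose-response curves.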

HT = experiment: Antiproliferative activity against human HT cells measured after 72 hrs by calcein AM dye-based fluorescence assay; assay type: functional; method in brief: as §1
[3] = Antiproliferative activity against human Mino cells measured after 72 hrs by calcein AM dye-based fluorescence assay; assay type: functional; method in brief: as §1
[4] = target: Cyclin-dependent kinase 4/cyclin D1 (Homo sapiens, UniProt P11802); experiment: Inhibition of recombinant human N-terminal GST-fused CDK4 (S4 to E303 residues)/cyclin D1 (Q4 to I295 residues) expressed in baculovirus infected Sf9 insect cells using RPPTLSPIPHIPR as substrate measured in presence of [gamma-33P]ATP
Method in brief: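 CDK/cyclin complexes tested in triplicate at minimum; IC50 values reported from those replicate determinations.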

CDK9/cyclin T1 = CDK9/cyclin T1 (Homo sapiens, UniProt P50750); experiment: Inhibition of recombinant human N-terminal GST-His6-fused CDK9 (M1 to F372 residues)/N-terminal His6-tagged cyclin T1 (M1 to K726 residues) expressed in baculovirus infected Sf9 insect cells using (YSPTSPS)2KK as substrate measured in presence of [gamma-33P]ATP
CDK9/cyclin T1, sequence (O60563 whole entry, the tested form may be a part): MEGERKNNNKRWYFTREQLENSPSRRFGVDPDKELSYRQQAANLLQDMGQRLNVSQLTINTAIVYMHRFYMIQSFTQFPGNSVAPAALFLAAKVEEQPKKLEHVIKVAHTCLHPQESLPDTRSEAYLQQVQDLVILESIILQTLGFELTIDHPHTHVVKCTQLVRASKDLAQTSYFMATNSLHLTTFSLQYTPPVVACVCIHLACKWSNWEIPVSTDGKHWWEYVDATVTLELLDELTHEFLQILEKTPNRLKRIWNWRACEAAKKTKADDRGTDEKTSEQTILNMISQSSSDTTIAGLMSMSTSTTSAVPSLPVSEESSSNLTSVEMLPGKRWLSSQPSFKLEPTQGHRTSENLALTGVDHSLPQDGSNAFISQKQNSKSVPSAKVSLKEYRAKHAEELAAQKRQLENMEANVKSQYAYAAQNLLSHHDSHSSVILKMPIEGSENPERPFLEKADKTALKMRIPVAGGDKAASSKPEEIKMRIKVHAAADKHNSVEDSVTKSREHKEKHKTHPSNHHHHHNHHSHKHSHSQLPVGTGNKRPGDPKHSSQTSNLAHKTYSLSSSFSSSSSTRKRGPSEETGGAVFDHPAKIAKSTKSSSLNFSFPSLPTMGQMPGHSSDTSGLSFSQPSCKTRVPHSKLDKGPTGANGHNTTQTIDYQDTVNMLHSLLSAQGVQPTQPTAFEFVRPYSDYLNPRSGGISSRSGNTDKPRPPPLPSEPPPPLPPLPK
CDK9/cyclin T1, sequence (P50750 whole entry, the tested form may be a part): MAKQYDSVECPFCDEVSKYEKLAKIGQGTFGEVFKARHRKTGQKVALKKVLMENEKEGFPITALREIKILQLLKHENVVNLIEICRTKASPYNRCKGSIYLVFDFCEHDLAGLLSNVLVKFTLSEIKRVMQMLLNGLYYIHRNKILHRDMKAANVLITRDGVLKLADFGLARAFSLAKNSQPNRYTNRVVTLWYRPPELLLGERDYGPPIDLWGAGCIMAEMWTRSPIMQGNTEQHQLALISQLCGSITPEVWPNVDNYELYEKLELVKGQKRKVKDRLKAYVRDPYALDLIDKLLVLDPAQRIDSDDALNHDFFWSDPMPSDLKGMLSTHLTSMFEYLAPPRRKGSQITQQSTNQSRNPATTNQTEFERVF

Cyclin-dependent kinase 4/cyclin D1, sequence (P11802 whole entry, the tested form may be a part): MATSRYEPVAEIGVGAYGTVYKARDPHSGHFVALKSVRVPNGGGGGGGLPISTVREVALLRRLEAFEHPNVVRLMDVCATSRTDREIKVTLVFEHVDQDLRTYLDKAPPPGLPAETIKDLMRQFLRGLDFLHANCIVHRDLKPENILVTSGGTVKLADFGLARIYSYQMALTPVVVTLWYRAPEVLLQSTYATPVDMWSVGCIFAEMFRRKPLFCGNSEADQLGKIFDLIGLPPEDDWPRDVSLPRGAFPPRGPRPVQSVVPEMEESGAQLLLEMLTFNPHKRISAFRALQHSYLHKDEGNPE
Cyclin-dependent kinase 4/cyclin D1, sequence (P24385 whole entry, further chain, the tested form may be a part): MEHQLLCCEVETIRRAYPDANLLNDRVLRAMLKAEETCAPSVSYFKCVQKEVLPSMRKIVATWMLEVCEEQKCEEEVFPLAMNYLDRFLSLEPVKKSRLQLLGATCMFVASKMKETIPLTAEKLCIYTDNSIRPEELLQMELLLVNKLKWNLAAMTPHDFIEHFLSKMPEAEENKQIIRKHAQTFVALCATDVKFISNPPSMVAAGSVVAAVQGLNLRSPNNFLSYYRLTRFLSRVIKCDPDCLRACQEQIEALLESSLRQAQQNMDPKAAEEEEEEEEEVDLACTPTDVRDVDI

Structure (SMILES)	IC50 [1]	GI50 [2]	GI50 (HT)	GI50 [3]	IC50 [4]	IC50 (CDK9/cyclin T1)
CCC(O)CSc1nc(NCc2ccc(-c3ccccn3)cc2)c2[nH]nc(C(C)C)c2n1 (configuration not stated)	39 nM	280 nM	273 nM	427 nM	–	–
CSc1nc(NCc2ccc(-c3ccccn3)cc2)c2[nH]nc(C(C)C)c2n1	–	1210 nM	783 nM	1050 nM	–	–
C=CCSc1nc(NCc2ccc(-c3ccccn3)cc2)c2[nH]nc(C(C)C)c2n1	100 nM	858 nM	1000 nM	923 nM	–	–
CC(C)c1n[nH]c2c(NCc3ccc(-c4ccccn4)cc3)nc(SCC(C)(C)O)nc12	30 nM	610 nM	507 nM	477 nM	–	–
CC(C)c1n[nH]c2c(NCc3ccc(-c4ccccn4)cc3)nc(SCC(O)CN3CCNCC3)nc12 (configuration not stated)	171 nM	435 nM	332 nM	767 nM	–	–
CC(C)c1n[nH]c2c(NCc3ccc(-c4ccccn4)cc3)nc(SCCNC(N)=O)nc12	18 nM	198 nM	240 nM	136 nM	–	–
CC(C)c1n[nH]c2c(NCc3ccc(-c4ccccn4)cc3)nc(S)nc12	558 nM	3240 nM	2760 nM	2180 nM	–	–
CC(C)c1n[nH]c2c(NCc3ccc(-c4ccccn4)cc3)nc(SCC(O)CO)nc12 (configuration not stated)	10 nM	22 nM	21 nM	10 nM	–	–
CC(C)c1n[nH]c2c(NCc3ccc(-c4ccccn4)cc3)nc(SCCn3ccnc3)nc12	32 nM	145 nM	155 nM	135 nM	–	–
CC(C)c1n[nH]c2c(NCc3ccc(-c4ccccn4)cc3)nc(SCC(N)=O)nc12	27 nM	163 nM	192 nM	197 nM	–	–
CC(C)c1n[nH]c2c(NCc3ccc(-c4ccccn4)cc3)nc(SCCNC(=N)N)nc12	30 nM	812 nM	390 nM	390 nM	–	–
CC(C)c1n[nH]c2c(NCc3ccc(-c4ccccn4)cc3)nc(SCCCO)nc12	21 nM	102 nM	109 nM	89 nM	–	–
CC(C)c1n[nH]c2c(NCc3ccc(-c4ccccn4)cc3)nc(SCC(O)CN)nc12 (racemic)	31 nM	55 nM	55 nM	64 nM	–	–
CSCCSc1nc(NCc2ccc(-c3ccccn3)cc2)c2[nH]nc(C(C)C)c2n1	138 nM	668 nM	975 nM	773 nM	–	–
COCSc1nc(NCc2ccc(-c3ccccn3)cc2)c2[nH]nc(C(C)C)c2n1	59 nM	285 nM	340 nM	243 nM	–	–
CC(C)c1n[nH]c2c(NCc3ccc(-c4ccccn4)cc3)nc(SCCO)nc12	3 nM	50 nM	48 nM	40 nM	–	–
CC(C)c1n[nH]c2c(NCc3ccc(-c4ccccn4)cc3)nc(SCCCN(C)C)nc12	99 nM	109 nM	105 nM	76 nM	–	–
C=CC(=O)N1CCC[C@@H](n2nc(-c3ccc(Oc4ccccc4)cc3)c3c(N)ncnc32)C1 [IBRUTINIB]	–	18900 nM	15900 nM	10700 nM	–	–
CC(O)CSc1nc(NCc2ccc(-c3ccccn3)cc2)c2[nH]nc(C(C)C)c2n1 (configuration not stated)	12 nM	152 nM	62 nM	81 nM	–	–

Structure (SMILES)	IC50 [1]	GI50 [2]	GI50 (HT)	GI50 [3]	IC50 [4]	IC50 (CDK9/cyclin T1)
CC(=O)NCCSc1nc(NCc2ccc(-c3ccccn3)cc2)c2[nH]nc(C(C)C)c2n1	41 nM	54 nM	71 nM	42 nM	–	–
CC(C)c1n[nH]c2c(NCc3ccc(-c4ccccn4)cc3)nc(SCCC(N)=O)nc12	19 nM	84 nM	120 nM	81 nM	–	–
CC(C)c1n[nH]c2c(NCc3ccc(-c4ccccn4)cc3)nc(SCC(N)CN)nc12 (configuration not stated)	12 nM	780 nM	480 nM	770 nM	–	–
CC(C)c1n[nH]c2c(NCc3ccc(-c4ccccn4)cc3)nc(SC3CCCC3O)nc12 (configuration not stated)	52 nM	373 nM	567 nM	450 nM	–	–
CC(C)c1n[nH]c2c(NCc3ccc(-c4ccccn4)cc3)nc(SCC(O)CN3CCOCC3)nc12 (configuration not stated)	156 nM	200 nM	200 nM	243 nM	–	–
CC(C)c1n[nH]c2c(NCc3ccc(-c4ccccn4)cc3)nc(SCC(O)C(F)(F)F)nc12 (configuration not stated)	132 nM	585 nM	690 nM	641 nM	–	–
CC(C)c1n[nH]c2c(NCc3ccc(-c4ccccn4)cc3)nc(SCC3CNC(=O)O3)nc12 (configuration not stated)	19 nM	53 nM	80 nM	69 nM	–	–
CC(C)c1n[nH]c2c(NCc3ccc(-c4ccccn4)cc3)nc(SC3CCCCC3N)nc12 (configuration not stated)	52 nM	136 nM	139 nM	157 nM	–	–
CC(C)c1n[nH]c2c(NCc3ccc(-c4ccccn4)cc3)nc(SCCN(C)C)nc12	77 nM	61 nM	54 nM	93 nM	–	–
CC(C)c1n[nH]c2c(NCc3ccc(-c4ccccn4)cc3)nc(SCC(C)(C)N)nc12	20 nM	100 nM	85 nM	64 nM	–	–
CC(C)c1n[nH]c2c(NCc3ccc(-c4ccccn4)cc3)nc(SC(CO)C(C)C)nc12 (configuration not stated)	77 nM	1000 nM	980 nM	1310 nM	–	–
CNCCSc1nc(NCc2ccc(-c3ccccn3)cc2)c2[nH]nc(C(C)C)c2n1	13 nM	92 nM	56 nM	40 nM	–	–
CC(C)c1n[nH]c2c(NCc3ccc(-c4ccccn4)cc3)nc(SC[C@H](O)CN)nc12	11 nM	99 nM	63 nM	51 nM	–	–
CC(C)c1n[nH]c2c(NCc3ccc(-c4ccccn4)cc3)nc(SC3CCCCC3O)nc12 (configuration not stated)	134 nM	680 nM	636 nM	530 nM	–	–
CC(C)c1n[nH]c2c(NCc3ccc(-c4ccccn4)cc3)nc(SCCCN)nc12	22 nM	151 nM	120 nM	156 nM	–	–
CC(C)c1n[nH]c2c(NCc3ccc(-c4ccccn4)cc3)nc(SC(C)C(C)O)nc12 (configuration not stated)	3 nM	141 nM	190 nM	160 nM	–	–
CC[C@H](CO)Nc1nc(NCc2ccc(-c3ccccn3)cc2)c2ncn(C(C)C)c2n1	–	307 nM	263 nM	202 nM	26100 nM	272 nM
CCC(CO)Sc1nc(NCc2ccc(-c3ccccn3)cc2)c2[nH]nc(C(C)C)c2n1 (configuration not stated)	150 nM	181 nM	255 nM	119 nM	–	–
